How the values were obtained:
Cyclooxygenase [1] = target: T1, Cyclooxygenase (Bos taurus, UniProt O62664+O62698); assay: Evaluated for the inhibition of Prostaglandin synthetase obtained from bovine seminal vesicles at the dose of 20 mg/kg (p.o.); parameters: dose 20 mg/kg, route oral
T1 sequence (O62664 whole entry): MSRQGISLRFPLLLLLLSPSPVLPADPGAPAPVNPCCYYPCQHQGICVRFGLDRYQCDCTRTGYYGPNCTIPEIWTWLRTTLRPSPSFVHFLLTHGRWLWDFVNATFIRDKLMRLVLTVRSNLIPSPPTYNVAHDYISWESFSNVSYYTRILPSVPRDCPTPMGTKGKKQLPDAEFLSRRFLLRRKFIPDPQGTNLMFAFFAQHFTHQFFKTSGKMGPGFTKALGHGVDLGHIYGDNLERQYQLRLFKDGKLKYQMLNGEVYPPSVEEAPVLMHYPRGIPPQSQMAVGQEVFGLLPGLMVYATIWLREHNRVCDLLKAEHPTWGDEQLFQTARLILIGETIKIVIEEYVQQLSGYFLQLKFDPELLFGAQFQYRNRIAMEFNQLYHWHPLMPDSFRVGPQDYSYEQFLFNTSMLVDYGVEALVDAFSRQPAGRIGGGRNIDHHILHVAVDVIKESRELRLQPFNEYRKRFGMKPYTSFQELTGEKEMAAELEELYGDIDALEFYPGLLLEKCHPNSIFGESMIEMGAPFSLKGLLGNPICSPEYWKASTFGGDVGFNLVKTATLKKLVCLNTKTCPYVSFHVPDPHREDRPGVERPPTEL
T1 sequence (O62698 whole entry): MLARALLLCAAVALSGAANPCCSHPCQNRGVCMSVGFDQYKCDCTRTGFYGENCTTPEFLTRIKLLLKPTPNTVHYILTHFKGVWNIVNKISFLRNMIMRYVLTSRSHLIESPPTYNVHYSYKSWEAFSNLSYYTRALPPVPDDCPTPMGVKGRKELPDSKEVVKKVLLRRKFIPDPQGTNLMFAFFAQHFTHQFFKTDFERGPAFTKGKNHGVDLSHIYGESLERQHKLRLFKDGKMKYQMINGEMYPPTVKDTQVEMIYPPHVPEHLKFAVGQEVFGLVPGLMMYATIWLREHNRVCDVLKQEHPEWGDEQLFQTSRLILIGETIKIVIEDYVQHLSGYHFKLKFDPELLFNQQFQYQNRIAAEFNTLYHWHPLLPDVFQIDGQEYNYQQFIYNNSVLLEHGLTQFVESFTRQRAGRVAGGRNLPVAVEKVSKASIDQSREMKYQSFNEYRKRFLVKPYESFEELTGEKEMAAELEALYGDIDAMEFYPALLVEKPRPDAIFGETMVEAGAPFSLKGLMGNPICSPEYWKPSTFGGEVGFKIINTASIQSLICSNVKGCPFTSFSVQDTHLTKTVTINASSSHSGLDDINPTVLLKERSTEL
How it was run: (§1)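 Cyclooxygenase-containing enzyme was a lyophilized 600g supernatant of bovine seminal vesicle homogenate in 0.05 M phosphate, pH 7.8. The assay used 0.1 M phosphate pH 7.8 with epinephrine and enzyme, and drug stocks of 3×10^-1 to 3×10^-6 M. After 3 min at 30 °C, arachidonic acid was added. Activity was taken as substrate minus basal O2-uptake rate, run in triplicate, and IC50 came from regression on log concentration.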

Rattus norvegicus [2] = assay: Percent change of the antiinflammatory activity in the 5-h Evans Blue-Carrageenan induced pleural effusion assay at the dose of 4.0 mg/kg (p.o.); type: functional; settings: route oral
How it was run: (§2)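 Six fasted male rats per group received compound orally by gavage (10 mL/kg) in vehicle containing 0.5% Tween 80. Pleural effusion was induced by intrapleural injection of 5 mL 0.075% Evans blue–0.5% carrageenan type 7 and measured after 5 h. Results are given as percent change in pleural fluid volume versus a concurrent control group, with indomethacin 4.0 mg/kg as standard.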

Rattus norvegicus [3] = assay: Percent change of the antiinflammatory activity in the 5-h Evans Blue-Carrageenan induced pleural effusion assay at the dose of 20 mg/kg (p.o.); type: functional; settings: route oral; how it was run: as §2
Rattus norvegicus [4] = assay: Evaluated for the antiinflammatory activity in the 5-h Evans Blue-Carrageenan induced pleural effusion assay at the dose of 20 mg/kg (p.o.); type: functional; settings: route oral; how it was run: as §2
Rattus norvegicus [5] = assay: Evaluated for the antiinflammatory activity in the 5-h Evans Blue-Carrageenan induced pleural effusion assay at the dose of 4.0 mg/kg (p.o.); type: functional; settings: route oral; how it was run: as §2
Cyclooxygenase [6] = target: T1, Cyclooxygenase; assay: Evaluated for the inhibition of Prostaglandin synthetase obtained from bovine seminal vesicles at the dose of 100 mg/kg (p.o.); parameters: dose 100 mg/kg, route oral; how it was run: as §1
Rattus norvegicus [7] = assay: Percent change of the antiinflammatory activity in the 5-h Evans Blue-Carrageenan induced pleural effusion assay at the dose of 100 mg/kg (p.o.); type: functional; settings: route oral; how it was run: as §2
Rattus norvegicus [8] = assay: Evaluated for the antiinflammatory activity in the 5-h Evans Blue-Carrageenan induced pleural effusion assay at the dose of 100 mg/kg (p.o.); type: functional; settings: route oral; how it was run: as §2
Cyclooxygenase [9] = target: T1, Cyclooxygenase; assay: Evaluated for the inhibition of Prostaglandin synthetase obtained from bovine seminal vesicles at the dose of 4 mg/kg p.o.; parameters: dose 4 mg/kg, route oral; how it was run: as §1
Rattus norvegicus [10] = assay: Persent change of the antiinflammatory activity in the 5-h Evans Blue-Carrageenan induced pleural effusion assay at the dose of 4.0 mg/kg (p.o.); type: functional; settings: route oral; how it was run: as §2
Rattus norvegicus [11] = assay: Percent activity in the 5-h Evans Blue-Carrageenan induced pleural effusion assay at the dose of 100 mg/kg (p.o.); type: functional; settings: route oral; how it was run: as §2
Rattus norvegicus [12] = assay: Percent activity in the 5-h Evans Blue-Carrageenan induced pleural effusion assay at the dose of 20 mg/kg (p.o.); type: functional; settings: route oral; how it was run: as §2
Rattus norvegicus [13] = assay: Persent change of the antiinflammatory activity in the 5-h Evans Blue-Carrageenan induced pleural effusion assay at the dose of 20 mg/kg (p.o.); type: functional; settings: route oral; how it was run: as §2
Cyclooxygenase [14] = target: T1, Cyclooxygenase; assay: Evaluated for the inhibition of prostaglandin synthetase obtained from bovine seminal vesicles at the dose of 4.0 mg/kg (p.o.); parameters: dose 4 mg/kg, route oral
Rattus norvegicus [15] = assay: Percent change of the antiinflammatory activity in the 5-h Evans Blue-Carrageenan induced pleural effusion assay at the dose of 0.8 mg/kg (p.o.); type: functional; settings: route oral; how it was run: as §2
Rattus norvegicus [16] = assay: Percent activity in the 5-h Evans Blue-Carrageenan induced pleural effusion assay at the dose of 0.16 mg/kg (p.o.); type: functional; settings: route oral; how it was run: as §2
Rattus norvegicus [17] = assay: Evaluated for the antiinflammatory activity in the 5-h Evans Blue-Carrageenan induced pleural effusion assay at the dose of 0.16 mg/kg (p.o.); type: functional; settings: route oral; how it was run: as §2
Rattus norvegicus [18] = assay: Evaluated for the antiinflammatory activity in the 5-h Evans Blue-Carrageenan induced pleural effusion assay at the dose of 0.8 mg/kg (p.o.); type: functional; settings: route oral; how it was run: as §2
Rattus norvegicus [19] = assay: Percent activity in the 5-h Evans Blue-Carrageenan induced pleural effusion assay at the dose of 4.0 mg/kg (p.o.); type: functional; settings: route oral; how it was run: as §2
Rattus norvegicus [20] = assay: Persent change of the antiinflammatory activity in the 5-h Evans Blue-Carrageenan induced pleural effusion assay at the dose of 0.16 mg/kg (p.o.); type: functional; settings: route oral; how it was run: as §2
Rattus norvegicus [21] = assay: Persent change of the antiinflammatory activity in the 5-h Evans Blue-Carrageenan induced pleural effusion assay at the dose of 0.8 mg/kg (p.o.); type: functional; settings: route oral; how it was run: as §2

IC50 (Cyclooxygenase [1]) [µM] | SMILES | Change (Rattus norvegicus [2]) [%] | Change (Rattus norvegicus [3]) [%] | Pleural fluid (Rattus norvegicus [4]) [mL] | Pleural fluid (Rattus norvegicus [5]) [mL] | Change (Rattus norvegicus [10]) [%] | further results
12 | CC(C(=O)[O-])c1ccc(-c2ccccc2)cc1.[Na+] (centres undefined) | -42 | -52 | 2.9 | 3.4 |  | 
 | O=C([O-])Cc1cccc(C(=O)c2ccccc2)c1Cl.[Na+] |  |  |  |  |  | IC50 (Cyclooxygenase [6]): > 100 µM; Change (Rattus norvegicus [7]): -8%; Pleural fluid (Rattus norvegicus [8]): 5.7 mL
 | CC(C(=O)[O-])c1cccc(C(=O)c2ccccc2)c1N.[Na+] (centres undefined) | -4 |  |  | 6 |  | IC50 (Cyclooxygenase [6]): 1 µM; Change (Rattus norvegicus [7]): -38%; Pleural fluid (Rattus norvegicus [8]): 3.4 mL
 | O=C([O-])Cc1cccc(C(=O)c2ccccc2)c1.[Na+] |  |  |  | 5.9 | -7 | IC50 (Cyclooxygenase [9]): 40 µM
 | CN(C)c1c(CC(=O)[O-])cccc1C(=O)c1ccccc1.[Na+] | -5 |  | 5.2 | 5.9 |  | IC50 (Cyclooxygenase [6]): > 1000 µM; Change (Rattus norvegicus [11]): -36%; Change (Rattus norvegicus [12]): -16%; Pleural fluid (Rattus norvegicus [8]): 3.9 mL
170 | Nc1cc(-c2ccccc2)ccc1CC(=O)[O-].[Na+] | -9 | -34 | 3.9 | 5.4 |  | 
420 | O=C([O-])Cc1ccc(-c2ccccc2)cc1.[Na+] | -21 | -35 | 3.9 | 4.7 |  | 
420 | Nc1c(CC(=O)[O-])cccc1Oc1ccccc1.[Na+] | 4 | -7 | 5.1 | 5.7 |  | 
> 1000 | O=C([O-])Cc1cccc(Oc2ccccc2)c1.[Na+] |  |  | 4.9 | 5.1 | -7 | Change (Rattus norvegicus [13]): -11%
 | Nc1c(CC(=O)[O-])cccc1C(=O)c1ccccc1.[Na+] [AMFENAC SODIUM] | -25 |  |  | 4.5 |  | IC50 (Cyclooxygenase [14]): 0.2 µM; Change (Rattus norvegicus [15]): -17%; Change (Rattus norvegicus [16]): -15%; Pleural fluid (Rattus norvegicus [17]): 5.1 mL; Pleural fluid (Rattus norvegicus [18]): 5 mL
98 | CC(C(=O)[O-])c1cccc(Oc2ccccc2)c1.[Na+] (centres undefined) [FENOPROFEN SODIUM] |  | -29 | 3.9 | 5.2 |  | Change (Rattus norvegicus [19]): -6%
 | COc1ccc2c(c1)c(CC(=O)O)c(C)n2C(=O)c1ccc(Cl)cc1 [INDOMETHACIN] |  |  |  | 4 | -28 | 
 | CC(C(=O)[O-])c1cccc(C(=O)c2ccccc2)c1.[Na+] (centres undefined) [KETOPROFEN SODIUM] |  |  |  | 3.6 | -41 | IC50 (Cyclooxygenase [9]): 3.4 µM; Change (Rattus norvegicus [20]): -4%; Change (Rattus norvegicus [21]): -24%; Pleural fluid (Rattus norvegicus [17]): 5.8 mL; Pleural fluid (Rattus norvegicus [18]): 4.6 mL

Source: ChEMBL document CHEMBL1122044, “Antiinflammatory agents. 2. Syntheses and antiinflammatory activity of substituted 2-aminophenylacetic acid derivatives” (J Med Chem, 1982)
